# Tests used:
# MDA-MB-231 [1] = assay: Antiproliferative activity against human MDA-MB-231 cells assessed as cell viability at 2.5 uM measured after 72 hrs by MTT assay (reference value: 100%); assay type: functional; conditions: read-out: Activity
# [2] = target: Calcium/calmodulin-dependent protein kinase kinase 2 (Homo sapiens) (UniProt Q96RR4); assay: Inhibition of GST-tagged full length human CAMKK2 expressed in baculovirus expression system at 1 uM by Selectscreen kinase assay
# Outline: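 Commercial SelectScreen profiling panel of 25 kinases, test compound at 1 μM. Values are the mean of three independent experiments, each run in triplicate.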
# MDA-MB-231 [3] = assay: Induction of apoptosis in human MDA-MB-231 cells assessed as necrotic cells at 0.2 uM incubated for 48 hrs by Annexin V-FITC/PI staining based flow cytometric analysis (reference value: 1.08%); assay type: functional
# MDA-MB-231 [4] = assay: Antiproliferative activity against human MDA-MB-231 cells assessed as cell viability at 0.1 uM measured after 48 hrs by MTT assay (reference value: 100%); assay type: functional; conditions: read-out: Activity
# MDA-MB-231 [5] = assay: Antiproliferative activity against human MDA-MB-231 cells assessed as cell viability at 0.5 uM measured after 48 hrs by MTT assay (reference value: 100%); assay type: functional; conditions: read-out: Activity
# A549 [6] = assay: Antiproliferative activity against human A549 cells assessed as reduction in cell viability measured after 24 to 72 hrs by MTT assay; assay type: functional, cell-based; conditions: dose 0.1-2.5 µM, time 24-72 hrs
# [7] = target: Tyrosine-protein kinase BTK (Homo sapiens) (UniProt Q06187); assay: Inhibition of His-tagged full length, recombinant human BTK expressed in baculovirus expression system at 1 uM by Selectscreen kinase assay
# Sequence of Tyrosine-protein kinase BTK (Homo sapiens) (Q06187 whole entry): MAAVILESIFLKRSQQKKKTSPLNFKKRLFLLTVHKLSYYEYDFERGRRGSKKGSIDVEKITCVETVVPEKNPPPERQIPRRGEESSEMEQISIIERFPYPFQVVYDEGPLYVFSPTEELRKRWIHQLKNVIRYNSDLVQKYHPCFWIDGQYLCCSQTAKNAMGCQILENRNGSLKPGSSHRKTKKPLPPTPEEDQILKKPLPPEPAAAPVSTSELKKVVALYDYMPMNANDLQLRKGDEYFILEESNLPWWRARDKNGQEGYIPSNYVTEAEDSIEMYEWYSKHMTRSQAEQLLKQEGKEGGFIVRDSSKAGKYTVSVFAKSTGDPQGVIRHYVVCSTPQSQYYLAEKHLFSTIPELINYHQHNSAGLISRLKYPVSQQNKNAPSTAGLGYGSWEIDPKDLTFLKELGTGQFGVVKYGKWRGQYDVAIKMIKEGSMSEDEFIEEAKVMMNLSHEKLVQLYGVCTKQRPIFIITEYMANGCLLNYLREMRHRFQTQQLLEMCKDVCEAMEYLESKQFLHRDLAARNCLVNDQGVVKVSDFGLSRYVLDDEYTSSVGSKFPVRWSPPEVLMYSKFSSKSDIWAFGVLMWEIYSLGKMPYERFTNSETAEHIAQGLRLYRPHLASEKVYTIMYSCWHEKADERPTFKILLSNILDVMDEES
# Outline: (§1)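 Single-point screen at 1 μM final against a panel of 25 kinases using a commercial profiling service; mean of three independent experiments each run in triplicate.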
# A549 [8] = assay: Antiproliferative activity against human A549 cells assessed as cell viability at 0.5 uM measured after 72 hrs by MTT assay (reference value: 100%); assay type: functional; conditions: read-out: Activity
# [9] = target: Homeodomain-interacting protein kinase 3 (Homo sapiens) (UniProt Q9H422); assay: Inhibition of His-tagged human HIPK3 catalytic domain expressed in baculovirus expression system at 1 uM by Selectscreen kinase assay; outline: as §1
# Sequence of Homeodomain-interacting protein kinase 3 (Homo sapiens) (Q9H422 whole entry, looked up, the tested form may be a part): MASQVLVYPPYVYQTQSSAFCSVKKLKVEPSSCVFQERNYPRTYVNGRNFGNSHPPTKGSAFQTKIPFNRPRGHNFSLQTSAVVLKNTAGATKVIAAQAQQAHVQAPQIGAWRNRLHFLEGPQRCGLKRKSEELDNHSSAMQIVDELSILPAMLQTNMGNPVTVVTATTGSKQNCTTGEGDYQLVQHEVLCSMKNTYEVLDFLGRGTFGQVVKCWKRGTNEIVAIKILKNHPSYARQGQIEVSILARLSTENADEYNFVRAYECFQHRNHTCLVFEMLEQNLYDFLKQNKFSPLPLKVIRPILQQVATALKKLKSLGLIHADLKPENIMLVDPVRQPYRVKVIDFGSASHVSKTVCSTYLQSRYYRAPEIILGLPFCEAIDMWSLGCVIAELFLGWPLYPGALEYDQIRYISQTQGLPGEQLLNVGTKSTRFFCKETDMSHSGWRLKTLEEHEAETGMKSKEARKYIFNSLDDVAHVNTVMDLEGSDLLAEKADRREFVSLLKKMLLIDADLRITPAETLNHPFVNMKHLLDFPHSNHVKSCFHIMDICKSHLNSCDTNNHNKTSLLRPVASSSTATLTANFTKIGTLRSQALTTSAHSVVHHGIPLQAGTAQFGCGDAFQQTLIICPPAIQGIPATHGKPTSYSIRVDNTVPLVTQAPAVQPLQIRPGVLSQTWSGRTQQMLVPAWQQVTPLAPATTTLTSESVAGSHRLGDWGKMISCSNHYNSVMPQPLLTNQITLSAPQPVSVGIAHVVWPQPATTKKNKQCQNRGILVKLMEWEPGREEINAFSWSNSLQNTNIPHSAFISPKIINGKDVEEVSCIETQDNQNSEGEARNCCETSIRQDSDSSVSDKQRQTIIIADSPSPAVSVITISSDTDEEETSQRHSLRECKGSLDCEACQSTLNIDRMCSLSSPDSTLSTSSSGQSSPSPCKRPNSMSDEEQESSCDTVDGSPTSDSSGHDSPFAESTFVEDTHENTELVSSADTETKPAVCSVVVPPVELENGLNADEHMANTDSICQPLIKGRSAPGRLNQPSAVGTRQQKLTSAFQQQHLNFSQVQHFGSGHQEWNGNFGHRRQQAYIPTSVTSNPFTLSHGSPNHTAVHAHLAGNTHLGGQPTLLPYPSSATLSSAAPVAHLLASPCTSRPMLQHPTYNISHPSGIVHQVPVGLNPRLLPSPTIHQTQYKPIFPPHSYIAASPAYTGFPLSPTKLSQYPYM
# [10] = Half life in rat liver microsomes at 1 uM measured up to 60 mins in presence of NADPH by LC-MS/MS analysis; assay type: ADME, Microsome
# Outline: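 Rat liver microsomes (0.5 mg/mL) were incubated with 1 μM test compound at 37 °C in potassium phosphate buffer (pH 7.4, 100 mM, 10 mM MgCl2). The reaction was started with prewarmed NADPH cofactor (1 mmol). It was sampled at 0, 5, 10, 20, 30 and 60 min and quenched with cold acetonitrile. Protein was removed by centrifugation and the supernatant analysed by LC-MS/MS.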
# MDA-MB-231 [11] = assay: Induction of apoptosis in human MDA-MB-231 cells assessed as necrotic cells at 0.4 uM incubated for 48 hrs by Annexin V-FITC/PI staining based flow cytometric analysis (reference value: 1.08%); assay type: functional
# Homo sapiens = organism: Homo sapiens; assay: Inhibition of His-tagged human PKA catalytic domain expressed in Escherichia coli expression system at 1 uM by Selectscreen kinase assay; outline: as §1
# MDA-MB-231 [12] = assay: Antiproliferative activity against human MDA-MB-231 cells assessed as cell viability at 0.5 uM measured after 24 hrs by MTT assay (reference value: 100%); assay type: functional; conditions: read-out: Activity
# MDA-MB-231 [13] = assay: Induction of cell cycle arrest in human MDA-MB-231 cells assessed as accumulation of cells at G2/M phase at 0.1 uM measured after 48 hrs by PI staining based flow cytometry method (reference value: 17.40%); assay type: functional
# MDA-MB-231 [14] = assay: Induction of cell cycle arrest in human MDA-MB-231 cells assessed as accumulation of cells at G2/M phase at 0.2 uM measured after 48 hrs by PI staining based flow cytometry method (reference value: 17.40%); assay type: functional
# [15] = Intrinsic clearance in rat liver microsomes at 1 uM measured after 60 mins in presence of NADPH by LC-MS/MS analysis; assay type: ADME, Microsome; conditions: read-out: CLH
# Outline: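 Rat liver microsomes (0.5 mg/mL) were incubated at 37 °C with 1 μM compound in 100 mM potassium phosphate, pH 7.4, with 10 mM MgCl2. Reaction was started with prewarmed NADPH cofactor and sampled at 0, 5, 10, 20, 30 and 60 min. Protein was precipitated with cold acetonitrile and supernatants analysed by LC-MS/MS to give half-life, 1 h remaining and intrinsic clearance.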
# MDA-MB-231 [16] = assay: Antiproliferative activity against human MDA-MB-231 cells assessed as cell viability at 0.5 uM measured after 72 hrs by MTT assay (reference value: 100%); assay type: functional; conditions: read-out: Activity
# Focal adhesion kinase 1 = Focal adhesion kinase 1 (Homo sapiens, UniProt Q05397); assay: Inhibition of N-terminal GST-fused human truncated FAK (376 to 1052 residues) expressed in baculovirus expression system using tyrosine kinase peptide as substrate measured after 50 mins in presence of ATP by homogenous time resolved flourescence assay
# Sequence of Focal adhesion kinase 1 (Q05397 whole entry, the tested form may be a part): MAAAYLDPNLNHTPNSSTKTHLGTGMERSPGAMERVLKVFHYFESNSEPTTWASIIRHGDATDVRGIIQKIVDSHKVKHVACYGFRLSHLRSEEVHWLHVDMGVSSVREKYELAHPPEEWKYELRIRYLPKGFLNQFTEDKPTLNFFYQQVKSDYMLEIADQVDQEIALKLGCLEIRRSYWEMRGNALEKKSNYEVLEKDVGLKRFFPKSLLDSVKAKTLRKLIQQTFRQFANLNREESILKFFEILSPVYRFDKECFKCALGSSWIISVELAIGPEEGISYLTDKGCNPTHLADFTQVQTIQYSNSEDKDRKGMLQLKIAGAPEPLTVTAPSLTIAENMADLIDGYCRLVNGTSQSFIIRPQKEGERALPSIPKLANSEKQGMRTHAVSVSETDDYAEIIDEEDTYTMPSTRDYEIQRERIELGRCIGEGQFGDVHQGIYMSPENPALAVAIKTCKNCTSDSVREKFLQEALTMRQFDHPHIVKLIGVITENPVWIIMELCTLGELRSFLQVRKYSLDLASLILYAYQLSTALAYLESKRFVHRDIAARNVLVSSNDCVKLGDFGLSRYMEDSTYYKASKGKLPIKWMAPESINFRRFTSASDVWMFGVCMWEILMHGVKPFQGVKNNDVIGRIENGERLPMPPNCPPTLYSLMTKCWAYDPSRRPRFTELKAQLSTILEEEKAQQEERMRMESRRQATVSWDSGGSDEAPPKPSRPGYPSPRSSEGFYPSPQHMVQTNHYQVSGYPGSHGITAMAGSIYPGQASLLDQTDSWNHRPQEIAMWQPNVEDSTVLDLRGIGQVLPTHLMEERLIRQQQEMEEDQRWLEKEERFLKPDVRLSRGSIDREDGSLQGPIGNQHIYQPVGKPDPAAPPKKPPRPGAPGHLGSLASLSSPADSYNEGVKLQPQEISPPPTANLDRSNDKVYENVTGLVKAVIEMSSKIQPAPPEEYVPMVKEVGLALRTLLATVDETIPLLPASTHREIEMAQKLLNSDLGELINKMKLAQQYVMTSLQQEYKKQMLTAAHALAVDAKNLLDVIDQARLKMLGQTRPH
# A549 [17] = assay: Antiproliferative activity against human A549 cells assessed as cell viability at 2.5 uM measured after 24 hrs by MTT assay (reference value: 100%); assay type: functional; conditions: read-out: Activity
# [18] = target: Cyclin-dependent kinase 2 (Homo sapiens) (UniProt P24941); assay: Inhibition of human CDK2 at 1 uM by Selectscreen kinase assay; outline: as §1
# [19] = target: Proto-oncogene tyrosine-protein kinase receptor Ret (Homo sapiens) (UniProt P07949); assay: Inhibition of GST-tagged human RET cytoplasmic domain expressed in baculovirus expression system at 1 uM by Selectscreen kinase assay; outline: as §1
# Sequence of Proto-oncogene tyrosine-protein kinase receptor Ret (Homo sapiens) (P07949 whole entry, the tested form may be a part): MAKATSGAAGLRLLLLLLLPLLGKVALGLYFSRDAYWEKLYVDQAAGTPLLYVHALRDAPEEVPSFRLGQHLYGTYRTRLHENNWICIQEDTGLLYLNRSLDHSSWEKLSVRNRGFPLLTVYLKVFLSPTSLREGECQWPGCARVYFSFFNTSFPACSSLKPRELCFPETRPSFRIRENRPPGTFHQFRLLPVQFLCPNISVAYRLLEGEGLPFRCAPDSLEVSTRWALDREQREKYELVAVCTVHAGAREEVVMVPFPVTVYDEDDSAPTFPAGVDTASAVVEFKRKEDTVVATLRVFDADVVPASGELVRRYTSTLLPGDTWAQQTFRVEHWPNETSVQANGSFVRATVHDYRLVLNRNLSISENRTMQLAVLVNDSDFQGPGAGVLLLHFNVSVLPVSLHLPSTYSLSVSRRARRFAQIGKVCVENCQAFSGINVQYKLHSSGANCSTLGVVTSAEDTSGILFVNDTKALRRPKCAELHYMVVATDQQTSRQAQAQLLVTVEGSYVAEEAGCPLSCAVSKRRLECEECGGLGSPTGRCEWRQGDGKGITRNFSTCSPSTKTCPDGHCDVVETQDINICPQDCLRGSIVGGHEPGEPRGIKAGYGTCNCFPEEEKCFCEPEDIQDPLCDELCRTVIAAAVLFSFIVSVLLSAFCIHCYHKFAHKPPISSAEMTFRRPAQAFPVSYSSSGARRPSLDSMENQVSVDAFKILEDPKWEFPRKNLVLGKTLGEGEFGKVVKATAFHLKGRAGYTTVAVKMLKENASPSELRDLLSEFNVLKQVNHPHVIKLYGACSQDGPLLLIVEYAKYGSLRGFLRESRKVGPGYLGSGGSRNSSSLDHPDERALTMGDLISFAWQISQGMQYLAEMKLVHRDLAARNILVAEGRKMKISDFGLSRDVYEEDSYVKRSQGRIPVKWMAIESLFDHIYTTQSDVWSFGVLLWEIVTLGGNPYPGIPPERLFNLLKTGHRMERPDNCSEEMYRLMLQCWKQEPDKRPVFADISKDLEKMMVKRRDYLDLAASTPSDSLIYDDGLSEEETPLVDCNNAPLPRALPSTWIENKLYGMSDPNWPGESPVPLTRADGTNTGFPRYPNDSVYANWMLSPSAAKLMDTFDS
# MDA-MB-231 [20] = assay: Induction of cell cycle arrest in human MDA-MB-231 cells assessed as accumulation of cells at G0/G1 phase at 0.1 uM measured after 48 hrs by PI staining based flow cytometry method (reference value: 43.43%); assay type: functional
# [21] = target: Mast/stem cell growth factor receptor Kit (Homo sapiens) (UniProt P10721); assay: Inhibition of His-tagged human KIT cytoplasmic domain expressed in baculovirus expression system at 1 uM by Selectscreen kinase assay; outline: as §1
# MDA-MB-231 [22] = assay: Induction of apoptosis in human MDA-MB-231 cells assessed as late apoptotic cells at 0.2 uM incubated for 48 hrs by Annexin V-FITC/PI staining based flow cytometric analysis (reference value: 1.49%); assay type: functional
# [23] = target: Mitogen-activated protein kinase 1 (Homo sapiens) (UniProt P28482); assay: Inhibition of GST-tagged full length human ERK2 expressed in Escherichia coli at 1 uM by Selectscreen kinase assay; outline: as §1
# Sequence of Mitogen-activated protein kinase 1 (Homo sapiens) (P28482 whole entry): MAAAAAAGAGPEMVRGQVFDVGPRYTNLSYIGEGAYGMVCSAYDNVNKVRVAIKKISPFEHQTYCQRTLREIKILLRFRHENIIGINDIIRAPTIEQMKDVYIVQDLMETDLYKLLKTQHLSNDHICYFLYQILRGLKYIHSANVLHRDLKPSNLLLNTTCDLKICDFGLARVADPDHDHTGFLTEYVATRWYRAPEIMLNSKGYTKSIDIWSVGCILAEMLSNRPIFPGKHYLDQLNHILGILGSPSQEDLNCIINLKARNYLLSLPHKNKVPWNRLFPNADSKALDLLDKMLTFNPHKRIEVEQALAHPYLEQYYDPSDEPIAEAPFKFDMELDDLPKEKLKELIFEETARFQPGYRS
# A549 [24] = assay: Antiproliferative activity against human A549 cells assessed as cell viability at 0.1 uM measured after 48 hrs by MTT assay (reference value: 100%); assay type: functional; conditions: read-out: Activity
# U-87 MG = assay: Antiproliferative activity against human U-87MG cells assessed as inhibition of cell growth measured after 72 hrs by MTT assay; assay type: functional, cell-based, U-87MG ATCC
# Outline: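 Cells were seeded at 4000–5000/well and held 24 h at 37 °C in 5% CO2. Compounds were added at the indicated final concentrations and incubated 72 h. MTT was added (5 mg/mL in PBS, stated as final) for 4 h at 37 °C. Formazan was dissolved in DMSO and absorbance read at 490 nm. The 50% growth-inhibitory concentration is the mean of three independent experiments ± SE.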
# Sequence of Calcium/calmodulin-dependent protein kinase kinase 2 (Homo sapiens) (Q96RR4 2-588 limits assumed): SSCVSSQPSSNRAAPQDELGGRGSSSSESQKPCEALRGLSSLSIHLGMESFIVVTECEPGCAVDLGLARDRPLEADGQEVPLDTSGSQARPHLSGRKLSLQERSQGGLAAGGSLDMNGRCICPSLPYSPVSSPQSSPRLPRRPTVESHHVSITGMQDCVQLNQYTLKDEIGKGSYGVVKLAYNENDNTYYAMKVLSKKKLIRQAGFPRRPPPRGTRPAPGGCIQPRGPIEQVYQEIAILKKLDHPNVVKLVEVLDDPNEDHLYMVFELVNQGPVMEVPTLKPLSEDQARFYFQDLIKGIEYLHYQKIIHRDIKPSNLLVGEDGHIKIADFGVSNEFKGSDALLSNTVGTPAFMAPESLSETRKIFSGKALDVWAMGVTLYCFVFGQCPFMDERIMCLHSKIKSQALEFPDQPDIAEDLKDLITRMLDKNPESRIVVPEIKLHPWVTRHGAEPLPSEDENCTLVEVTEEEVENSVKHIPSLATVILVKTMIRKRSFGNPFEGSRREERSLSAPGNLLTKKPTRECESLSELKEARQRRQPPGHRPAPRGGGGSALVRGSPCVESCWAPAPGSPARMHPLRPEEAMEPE
smiles,measurement,setting,value
COc1ccccc1-c1csc2cnc(Nc3ccc(C(=O)NC4CCNCC4)c(F)c3)nc12,viability at 2.5 µM,MDA-MB-231 [1],9.1%
same,inhibition,[2],77%
same,Activity,MDA-MB-231 [3],1.72%
same,viability at 0.1 µM,MDA-MB-231 [4],74.1%
same,viability at 0.5 µM,MDA-MB-231 [5],40.7%
same,Activity,A549 [6],Dose-dependent effect
same,inhibition,[7],88%
same,viability at 0.5 µM,A549 [8],32.2%
same,inhibition,[9],72%
same,half-life at 1 µM,[10],2.23 h
same,Activity,MDA-MB-231 [11],4.4%
same,inhibition,Homo sapiens,63%
same,viability at 0.5 µM,MDA-MB-231 [12],73.7%
same,Activity,MDA-MB-231 [13],12.79%
same,Activity,MDA-MB-231 [14],9.49%
same,microsomal CLint at 1 µM,[15],10.4 µL/min/mg
same,viability at 0.5 µM,MDA-MB-231 [16],31%
same,IC50,Focal adhesion kinase 1,28.2 nM
same,viability at 2.5 µM,A549 [17],51.5%
same,inhibition,[18],97%
same,inhibition,[19],97%
same,Activity,MDA-MB-231 [20],45.25%
same,inhibition,[21],41%
same,Activity,MDA-MB-231 [22],13.55%
same,inhibition,[23],1%
same,viability at 0.1 µM,A549 [24],78.7%
same,IC50,U-87 MG,160 nM

# — ChEMBL document CHEMBL4765248, “Design, synthesis, biological evaluation and molecular docking study of novel thieno[3,2-d]pyrimidine derivatives as potent FAK inhibitors” (Eur J Med Chem, 2020)
